These results are taken from ChEMBL document CHEMBL1208725, “Prostaglandin phospholipid conjugates with unusual biophysical and cytotoxic properties” (Bioorg Med Chem Lett, 2010).

Series [1] concerns secretory phospholipase A2. Briefly: Chemical stability of the compound in presence of snake venom secretory phospholipase A2 after 48 hrs by MALDI-TOF MS analysis. Format: physicochemical. The following applies: read-out: Stability. An outline of the steps: (§1)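 Formulated lipid suspensions (extruded through a 100 nm filter) were incubated with purified snake venom sPLA₂ (Agkistrodon piscivorus piscivorus and Naja mossambica mossambica) with stirring at 37 °C. Samples were taken at 2, 24 and 48 h for MALDI-TOF MS. The matrix was DHB and CF₃COONa in methanol with DPPG as internal standard. Hydrolysis was estimated as conversion of the conjugate.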

Series [2] has as its system HT-29. Briefly: Cytotoxicity against human HT-29 cells after 24 hrs by MTT assay. The class given is functional, cell-based. The following applies: HT-29, 24 h. Summed up:
(§2)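 Colon cancer cells were incubated with the substances for 24 h. Viability was then read by MTT assay 48 h after incubation. IC₅₀ values are mean SD, n ≥ 3.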
(Tetrazolium dyes change colour on reduction, which living cells bring about.)

The test system of series [3] is HT-29. Put plainly: Cytotoxicity against human HT-29 cells after 24 hrs by MTT assay in presence of snake venom secretory phospholipase A2. The class given is functional, cell-based. The following applies: HT-29, 24 h.
Series [4] relates to COLO 205. Briefly: Cytotoxicity against human COLO205 cells after 24 hrs by MTT assay. Format: functional, cell-based. The following applies: COLO 205, 24 h. An outline of the steps:
as §2

Series [5] has as its system COLO 205. Briefly: Induction of apoptosis in human COLO205 cells at 20 uM. Format: functional, cell-based.
In series [6] the test system is COLO 205. Put plainly: Induction of apoptosis in human COLO205 cells assessed as complete cell death at 100 uM. The class given is functional, cell-based.
Series [7] is described as follows: Chemical stability of the compound in presence of snake venom secretory phospholipase A2 after 24 hrs by MALDI-TOF MS analysis. The class given is physicochemical. An outline of the steps:
as §1

SMILES strings stand for the structures. Calls of active or inactive are those of the source. No cut-off for these calls is given here.

Consider `CCCCC/C=C/C=C1\C(=O)C=C[C@H]1C/C=C/CCCC(=O)O[C@H](COCCCCCCCCCCCCCCCCCC)COP(=O)(O)OC[C@@H](O)CO`, for which the remaining at 48 h in series [1] was determined as 70%. Also, the IC50 (in general, the concentration that gives 50% inhibition) with HT-29 [2] stood at 6 µM; in the series on HT-29 [3], 2.2 µM; with COLO 205 [4], 9 µM. Further, the result in the series on COLO 205 [5] and in the series on COLO 205 [6] was Active.
As to `CCCCC/C=C/C=C1\C(=O)C=C[C@@H]1C/C=C/CCCC(=O)O`, the figures for the IC50 in the series with HT-29 [2] and with COLO 205 [4] were 1.6 µM and 4 µM, respectively.
For the compound `CCCCC/C=C/C=C1\C(=O)C=C[C@H]1C/C=C/CCCC(=O)O[C@H](COC(=O)CCCCCCCCCCCCCCCCC)COP(=O)([O-])OC[C@@H](O)CO.[Na+]`, the Stability entry in series [7] is listed as “Unstable”. In addition, the concentration for half-maximal inhibition (IC50) was 32 µM with HT-29 [2], 6.4 µM in the series with HT-29 [3] and 17 µM with COLO 205 [4]. In addition, the result with COLO 205 [5] and in the series on COLO 205 [6] was Active.
